According to ChEMBL document CHEMBL5661979, “Pharmacological inhibition of BMK1 suppresses tumor growth through promyelocytic leukemia protein” (Cancer Cell, 2010):
Active and inactive are the calls of the source. The rule behind the calls is not given here.

How the values were obtained:
[1] = molecular target: Mitogen-activated protein kinase kinase kinase 1 (Homo sapiens, UniProt Q13233); experiment: Inhibition of MAP3K1 in human HeLa cells lysate at 50 uM pre incubated for 15 mins followed by ADP acyl phosphate probe addition and measured after 10 mins by LC-MS/MS analysis relative to control; type: subcellular; settings: time 25.0 min
Mitogen-activated protein kinase kinase kinase 1, sequence (Q13233 whole entry): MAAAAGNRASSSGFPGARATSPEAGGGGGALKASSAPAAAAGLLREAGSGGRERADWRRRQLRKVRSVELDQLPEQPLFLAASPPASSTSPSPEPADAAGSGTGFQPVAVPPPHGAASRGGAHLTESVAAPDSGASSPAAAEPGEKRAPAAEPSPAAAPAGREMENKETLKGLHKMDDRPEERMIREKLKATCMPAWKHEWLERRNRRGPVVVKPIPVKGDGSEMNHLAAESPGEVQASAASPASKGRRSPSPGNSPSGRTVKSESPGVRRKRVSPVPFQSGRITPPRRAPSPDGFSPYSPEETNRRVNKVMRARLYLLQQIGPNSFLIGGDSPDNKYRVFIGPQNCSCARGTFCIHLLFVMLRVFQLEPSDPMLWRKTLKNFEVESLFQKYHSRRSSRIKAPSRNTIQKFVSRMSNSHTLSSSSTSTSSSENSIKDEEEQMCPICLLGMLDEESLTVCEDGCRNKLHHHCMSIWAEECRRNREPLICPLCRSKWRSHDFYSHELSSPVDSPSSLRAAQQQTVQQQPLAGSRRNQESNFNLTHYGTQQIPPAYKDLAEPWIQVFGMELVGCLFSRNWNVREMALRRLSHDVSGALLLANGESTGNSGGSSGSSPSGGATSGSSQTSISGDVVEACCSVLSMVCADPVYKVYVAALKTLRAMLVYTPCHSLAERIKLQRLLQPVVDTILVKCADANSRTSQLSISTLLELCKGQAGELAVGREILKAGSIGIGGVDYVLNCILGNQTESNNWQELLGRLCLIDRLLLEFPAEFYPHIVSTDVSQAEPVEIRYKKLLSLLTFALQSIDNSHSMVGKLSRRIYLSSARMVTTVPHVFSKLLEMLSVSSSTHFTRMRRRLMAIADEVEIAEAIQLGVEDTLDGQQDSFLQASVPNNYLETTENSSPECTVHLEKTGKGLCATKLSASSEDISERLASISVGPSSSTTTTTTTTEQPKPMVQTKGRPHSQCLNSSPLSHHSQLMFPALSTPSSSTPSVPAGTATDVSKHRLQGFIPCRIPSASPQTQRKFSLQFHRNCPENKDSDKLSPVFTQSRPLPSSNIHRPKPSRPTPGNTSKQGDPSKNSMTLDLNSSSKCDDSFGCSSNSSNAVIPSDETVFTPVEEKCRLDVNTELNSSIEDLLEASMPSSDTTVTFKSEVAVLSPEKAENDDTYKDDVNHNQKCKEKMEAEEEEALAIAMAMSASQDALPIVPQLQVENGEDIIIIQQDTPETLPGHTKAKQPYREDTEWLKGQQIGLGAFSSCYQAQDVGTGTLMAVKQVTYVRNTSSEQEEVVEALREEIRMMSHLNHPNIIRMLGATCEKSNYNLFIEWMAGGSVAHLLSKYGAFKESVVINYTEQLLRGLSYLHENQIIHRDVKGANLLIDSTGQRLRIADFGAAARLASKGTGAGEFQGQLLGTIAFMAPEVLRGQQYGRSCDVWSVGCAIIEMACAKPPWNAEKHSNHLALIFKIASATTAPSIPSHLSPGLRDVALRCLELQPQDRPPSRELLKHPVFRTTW

[2] = Clearance in Sprague-Dawley rat at 2 mg/kg, po measured up to 8 hrs by LC-MS/MS analysis; type: ADME, organism-based; settings: in vivo
Summary of the method: (§1)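 Sprague-Dawley rats given one intravenous dose or one oral dose of 2 mg/kg. Plasma drug concentrations were followed over time, with samples taken out to 8 hr after dosing. PK parameters (clearance, volume of distribution, half-life, oral bioavailability, Cmax) were calculated from these concentration–time data.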

[3] = molecular target: Serine/threonine-protein kinase WNK1 (Homo sapiens, UniProt Q9H4A3); experiment: Inhibition of Wnk1 in human HeLa cells lysate at 10 uM pre incubated for 15 mins followed by ATP acyl phosphate probe addition and measured after 10 mins by LC-MS/MS analysis relative to control; type: subcellular; settings: time 25.0 min
[4] = Inhibition of CK1g1/g2/g3 in human HeLa cells lysate at 50 uM pre incubated for 15 mins followed by ADP acyl phosphate probe addition and measured after 10 mins by LC-MS/MS analysis relative to control; settings: 25 min, condition cancer
[5] = AUCinfinity in Sprague-Dawley rat at 1 mg/kg, iv measured up to 8 hrs by LC-MS/MS analysis; type: ADME, organism-based; settings: in vivo; summary of the method: as §1
[6] = molecular target: Serine/threonine-protein kinase B-raf (Homo sapiens, UniProt P15056); experiment: Inhibition of BRAF in human HeLa cells lysate pre incubated for 15 mins followed by ATP acyl phosphate probe addition and measured after 10 mins by LC-MS/MS analysis; type: subcellular
Serine/threonine-protein kinase B-raf, sequence (P15056 whole entry, the tested form may be a part): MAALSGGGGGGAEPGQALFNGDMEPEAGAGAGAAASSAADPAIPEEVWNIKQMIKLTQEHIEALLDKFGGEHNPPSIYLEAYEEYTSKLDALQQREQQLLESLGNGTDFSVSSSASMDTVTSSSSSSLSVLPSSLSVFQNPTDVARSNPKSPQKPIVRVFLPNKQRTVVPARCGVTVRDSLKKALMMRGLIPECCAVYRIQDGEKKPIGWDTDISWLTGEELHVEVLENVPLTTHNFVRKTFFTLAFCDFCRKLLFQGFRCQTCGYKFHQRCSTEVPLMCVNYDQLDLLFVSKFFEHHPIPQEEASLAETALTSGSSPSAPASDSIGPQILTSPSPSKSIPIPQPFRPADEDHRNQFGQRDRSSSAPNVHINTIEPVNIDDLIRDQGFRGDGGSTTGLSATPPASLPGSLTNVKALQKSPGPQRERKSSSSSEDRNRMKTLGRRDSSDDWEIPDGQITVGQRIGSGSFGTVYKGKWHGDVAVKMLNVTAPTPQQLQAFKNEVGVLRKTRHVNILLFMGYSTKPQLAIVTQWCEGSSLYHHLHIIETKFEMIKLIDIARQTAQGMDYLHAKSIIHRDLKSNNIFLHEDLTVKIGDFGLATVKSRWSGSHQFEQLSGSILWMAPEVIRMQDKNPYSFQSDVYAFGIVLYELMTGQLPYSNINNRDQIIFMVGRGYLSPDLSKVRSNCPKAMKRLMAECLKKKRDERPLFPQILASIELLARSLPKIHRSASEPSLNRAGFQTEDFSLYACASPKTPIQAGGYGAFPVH
Summary of the method: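 KiNativ-type profiling in HeLa lysate (5 mg/mL total protein). Lysate preincubated 15 min with inhibitor at 50, 10, 2, 0.8 or 0 μM, then ATP or ADP acylphosphate probe added (5 μM final) for 10 min. Reaction stopped with urea and analysed by targeted MS, using up to four fragment ions per kinase peptide-probe conjugate. % inhibition calculated against untreated lysate. Duplicate reactions.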

[7] = molecular target: Insulin receptor (Homo sapiens, UniProt P06213); experiment: Inhibition of INSR in human HeLa cells lysate at 10 uM pre incubated for 15 mins followed by ADP acyl phosphate probe addition and measured after 10 mins by LC-MS/MS analysis relative to control; type: subcellular; settings: time 25.0 min
[8] = molecular target: Ribosomal protein S6 kinase alpha-3 (Homo sapiens, UniProt P51812); experiment: Inhibition of RSK2 domain 1 active form in human HeLa cells lysate at 10 uM pre incubated for 15 mins followed by ATP acyl phosphate probe addition and measured after 10 mins by LC-MS/MS analysis relative to control; type: subcellular; settings: time 25.0 min
[9] = molecular target: T1, Dual specificity mitogen-activated protein kinase kinase 5 (Homo sapiens) (UniProt Q13163); experiment: Inhibition of MAP2K5 in human HeLa cells lysate upto 50 uM pre incubated for 15 mins followed by ADP acyl phosphate probe addition and measured after 10 mins by LC-MS/MS analysis; type: subcellular; settings: time 25.0 min
T1 sequence (whole entry): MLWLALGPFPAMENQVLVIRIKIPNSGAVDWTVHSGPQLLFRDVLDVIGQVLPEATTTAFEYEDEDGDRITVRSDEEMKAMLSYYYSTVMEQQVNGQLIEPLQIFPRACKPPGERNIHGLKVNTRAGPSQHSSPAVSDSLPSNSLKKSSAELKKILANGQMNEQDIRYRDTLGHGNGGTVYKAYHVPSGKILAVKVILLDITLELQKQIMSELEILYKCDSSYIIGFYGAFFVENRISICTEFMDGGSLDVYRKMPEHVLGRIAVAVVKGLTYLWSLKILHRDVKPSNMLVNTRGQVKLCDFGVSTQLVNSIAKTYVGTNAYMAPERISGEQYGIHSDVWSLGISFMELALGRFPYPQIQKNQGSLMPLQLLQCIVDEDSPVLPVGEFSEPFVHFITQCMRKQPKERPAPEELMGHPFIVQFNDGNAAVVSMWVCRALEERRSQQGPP

[10] = molecular target: Protein kinase C theta type (Homo sapiens, UniProt Q04759); experiment: Inhibition of PKCtheta in human HeLa cells lysate at 10 uM pre incubated for 15 mins followed by ATP acyl phosphate probe addition and measured after 10 mins by LC-MS/MS analysis relative to control; type: subcellular; settings: time 25.0 min
Protein kinase C theta type, sequence (Q04759 whole entry, looked up): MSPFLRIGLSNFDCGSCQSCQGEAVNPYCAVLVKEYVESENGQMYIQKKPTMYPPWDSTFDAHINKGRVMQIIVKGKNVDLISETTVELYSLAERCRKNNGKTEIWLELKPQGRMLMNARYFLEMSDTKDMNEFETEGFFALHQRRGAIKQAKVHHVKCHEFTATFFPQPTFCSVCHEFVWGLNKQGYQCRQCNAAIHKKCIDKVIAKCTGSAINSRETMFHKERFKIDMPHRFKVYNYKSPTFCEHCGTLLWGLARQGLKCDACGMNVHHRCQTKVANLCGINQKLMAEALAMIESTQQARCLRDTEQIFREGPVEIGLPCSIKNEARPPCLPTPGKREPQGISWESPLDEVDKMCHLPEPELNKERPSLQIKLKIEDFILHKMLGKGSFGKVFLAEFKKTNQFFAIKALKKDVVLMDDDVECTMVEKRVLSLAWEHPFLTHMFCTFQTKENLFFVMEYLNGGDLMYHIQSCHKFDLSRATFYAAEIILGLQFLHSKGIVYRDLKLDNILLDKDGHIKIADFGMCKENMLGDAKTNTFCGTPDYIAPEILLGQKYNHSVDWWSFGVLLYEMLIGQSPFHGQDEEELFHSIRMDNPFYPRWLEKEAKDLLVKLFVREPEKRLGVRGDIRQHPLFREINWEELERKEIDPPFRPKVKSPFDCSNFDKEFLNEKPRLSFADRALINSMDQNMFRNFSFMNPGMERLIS

[11] = Inhibition of PRKX/PRKY in human HeLa cells lysate at 2 uM pre incubated for 15 mins followed by ADP acyl phosphate probe addition and measured after 10 mins by LC-MS/MS analysis relative to control; settings: 25 min, condition cancer
[12] = molecular target: Interferon-induced, double-stranded RNA-activated protein kinase (Homo sapiens, UniProt P19525); experiment: Inhibition of PKR in human HeLa cells lysate at 2 uM pre incubated for 15 mins followed by ADP acyl phosphate probe addition and measured after 10 mins by LC-MS/MS analysis relative to control; type: subcellular; settings: time 25.0 min
Interferon-induced, double-stranded RNA-activated protein kinase, sequence (P19525 whole entry): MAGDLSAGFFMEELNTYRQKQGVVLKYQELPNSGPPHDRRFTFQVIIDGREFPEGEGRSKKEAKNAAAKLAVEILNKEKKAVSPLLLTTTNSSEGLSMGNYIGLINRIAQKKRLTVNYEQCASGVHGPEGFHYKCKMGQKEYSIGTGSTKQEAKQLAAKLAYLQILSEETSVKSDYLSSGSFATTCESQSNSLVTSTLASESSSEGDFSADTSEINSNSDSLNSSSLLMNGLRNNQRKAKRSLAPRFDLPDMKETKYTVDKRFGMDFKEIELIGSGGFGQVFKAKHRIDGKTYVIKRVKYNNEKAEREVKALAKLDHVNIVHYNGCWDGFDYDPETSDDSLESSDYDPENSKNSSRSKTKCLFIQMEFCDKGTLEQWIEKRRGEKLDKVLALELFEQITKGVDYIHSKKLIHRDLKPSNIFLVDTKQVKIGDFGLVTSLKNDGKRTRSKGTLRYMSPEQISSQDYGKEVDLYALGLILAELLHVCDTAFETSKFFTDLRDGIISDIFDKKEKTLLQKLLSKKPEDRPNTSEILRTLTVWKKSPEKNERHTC

[13] = molecular target: T2, Dual specificity mitogen-activated protein kinase kinase 3 (Homo sapiens) (UniProt P46734); experiment: Inhibition of MAP2K3 in human HeLa cells lysate at 10 uM pre incubated for 15 mins followed by ADP acyl phosphate probe addition and measured after 10 mins by LC-MS/MS analysis relative to control; type: subcellular; settings: time 25.0 min
T2 sequence (whole entry): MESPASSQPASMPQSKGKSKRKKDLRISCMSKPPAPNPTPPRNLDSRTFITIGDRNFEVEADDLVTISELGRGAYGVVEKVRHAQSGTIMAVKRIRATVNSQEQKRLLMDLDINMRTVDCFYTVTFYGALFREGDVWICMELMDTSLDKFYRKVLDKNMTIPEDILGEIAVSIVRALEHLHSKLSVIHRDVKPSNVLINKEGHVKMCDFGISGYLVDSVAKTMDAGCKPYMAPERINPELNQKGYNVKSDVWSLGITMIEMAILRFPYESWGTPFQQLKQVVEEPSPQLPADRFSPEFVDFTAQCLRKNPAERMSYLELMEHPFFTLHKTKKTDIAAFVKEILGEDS

[14] = Inhibition of MAP3K2/3 in human HeLa cells lysate at 2 uM pre incubated for 15 mins followed by ATP acyl phosphate probe addition and measured after 10 mins by LC-MS/MS analysis relative to control; settings: 25 min, condition cancer
[15] = molecular target: AMPK alpha1/alpha2 (Homo sapiens, UniProt P54646+Q13131); experiment: Inhibition of AMPKalpha1/2 in human HeLa cells lysate pre incubated for 15 mins followed by ADP acyl phosphate probe addition and measured after 10 mins by LC-MS/MS analysis; type: subcellular
AMPK alpha1/alpha2, sequence (P54646 whole entry, the tested form may be a part): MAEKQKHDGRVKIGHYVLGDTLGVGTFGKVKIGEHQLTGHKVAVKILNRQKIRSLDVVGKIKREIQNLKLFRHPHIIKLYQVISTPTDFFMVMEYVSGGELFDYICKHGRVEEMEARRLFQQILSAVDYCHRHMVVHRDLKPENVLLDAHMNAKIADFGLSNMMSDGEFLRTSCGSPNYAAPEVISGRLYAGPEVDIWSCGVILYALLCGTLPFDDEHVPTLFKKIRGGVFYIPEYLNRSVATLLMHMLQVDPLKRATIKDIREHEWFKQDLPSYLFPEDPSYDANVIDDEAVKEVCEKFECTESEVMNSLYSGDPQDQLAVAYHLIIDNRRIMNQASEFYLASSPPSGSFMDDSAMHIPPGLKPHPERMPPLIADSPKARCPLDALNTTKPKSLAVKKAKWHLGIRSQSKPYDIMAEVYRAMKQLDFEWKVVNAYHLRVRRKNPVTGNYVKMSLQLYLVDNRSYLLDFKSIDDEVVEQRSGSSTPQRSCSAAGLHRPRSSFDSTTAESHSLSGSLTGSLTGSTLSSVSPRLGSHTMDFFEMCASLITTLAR
AMPK alpha1/alpha2, sequence (Q13131 whole entry, the tested form may be a part): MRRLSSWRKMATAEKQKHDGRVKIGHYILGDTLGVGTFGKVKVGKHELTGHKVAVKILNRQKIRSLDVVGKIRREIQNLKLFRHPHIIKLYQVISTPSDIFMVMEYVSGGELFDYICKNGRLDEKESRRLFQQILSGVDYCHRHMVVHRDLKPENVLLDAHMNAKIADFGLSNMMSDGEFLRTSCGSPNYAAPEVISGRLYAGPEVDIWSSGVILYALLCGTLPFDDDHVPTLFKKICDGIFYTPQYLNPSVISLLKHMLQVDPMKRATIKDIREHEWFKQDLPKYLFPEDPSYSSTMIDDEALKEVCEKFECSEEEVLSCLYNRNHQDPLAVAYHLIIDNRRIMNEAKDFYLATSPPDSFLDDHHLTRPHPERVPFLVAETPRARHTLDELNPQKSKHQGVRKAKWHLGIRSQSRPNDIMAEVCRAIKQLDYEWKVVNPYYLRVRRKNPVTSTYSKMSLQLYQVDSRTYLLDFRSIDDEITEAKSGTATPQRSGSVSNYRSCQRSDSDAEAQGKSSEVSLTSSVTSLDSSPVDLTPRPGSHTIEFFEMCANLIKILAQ
Summary of the method: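 HeLa cell lysates (5 mg/mL total protein) were preincubated with inhibitor at 0, 0.8, 2, 10 or 50 μM for 15 min. ATP or ADP acylphosphate probe was then added (5 μM final) for 10 min, and reactions were stopped with urea. Up to four fragment ions per kinase probe-peptide were quantified by targeted MS. % inhibition was taken relative to untreated lysate. Run in duplicate.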

[16] = molecular target: Dual specificity mitogen-activated protein kinase kinase 1 (Homo sapiens, UniProt Q02750); experiment: Inhibition of MAP2K1 in human HeLa cells lysate pre incubated for 15 mins followed by ATP acyl phosphate probe addition and measured after 10 mins by LC-MS/MS analysis; type: subcellular
Dual specificity mitogen-activated protein kinase kinase 1, sequence (Q02750 whole entry): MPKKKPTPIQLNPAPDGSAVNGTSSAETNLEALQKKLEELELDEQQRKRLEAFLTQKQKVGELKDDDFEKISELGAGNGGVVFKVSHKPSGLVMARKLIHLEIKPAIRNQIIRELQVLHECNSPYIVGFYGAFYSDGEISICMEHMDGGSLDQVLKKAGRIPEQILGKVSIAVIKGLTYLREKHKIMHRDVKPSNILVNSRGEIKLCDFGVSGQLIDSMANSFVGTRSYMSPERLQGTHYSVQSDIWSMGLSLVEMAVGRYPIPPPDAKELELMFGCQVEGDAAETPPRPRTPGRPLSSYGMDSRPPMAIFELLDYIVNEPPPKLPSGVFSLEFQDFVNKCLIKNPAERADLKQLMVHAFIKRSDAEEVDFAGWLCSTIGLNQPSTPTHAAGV

[17] = molecular target: Cyclin-G-associated kinase (Homo sapiens) (UniProt O14976); experiment: Inhibition of GAK (unknown origin) assessed as remaining activity at 10 uM by ATP-competition binding assay relative to control

Which results are given for `CCOc1cc(N2CCC(O)CC2)ccc1Nc1ncc2c(n1)N(C)c1ccccc1C(=O)N2C`?
inhibition [1]: 14.1%; CL/F [2]: 26 mL/min/kg; inhibition [3]: 6.9%; inhibition at 50 µM [4]: -80.5%; AUC(0-inf) [5]: 1.39 µM·h; IC50 [6]: > 50 µM; inhibition [7]: -8%; inhibition [8]: -6.5%; inhibition [9]: inactive; inhibition [10]: 12.4%; inhibition at 2 µM [11]: 25.5%; inhibition [12]: 8.4%; inhibition [13]: -9.7%; inhibition at 2 µM [14]: -2.1%; IC50 [15]: > 50 µM; IC50 [16]: > 50 µM; Activity [17]: 31%
